Source: ChEMBL document CHEMBL1125368, “Thiophene systems. 14. Synthesis and antihypertensive activity of novel 7-(cyclic amido)-6-hydroxythieno[3,2-b]pyrans and related compounds as new potassium channel activators” (1992)

Columns and labels:
Assay type in all cases: functional
[1] = tested on: Rattus norvegicus; experiment: Maximal change in rat mean arterial blood pressure after 20 mg/kg p.o.; settings: route oral
Outline: (§1)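 Conscious SHR with an arterial catheter exteriorized at the nape, held in Bollman restraint cages after a 60-min postsurgical recovery. Only rats with MAP >150 mmHg were used. Single oral gavage dose in distilled water (range 0.003-20 mg/kg), pressure monitored continuously for 4 h by transducer. Maximal % change from predrug MAP over 240 min, N ≥ six rats. ED30 from regression over the linear part of the dose-response, with 95% confidence limits.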

[2] = tested on: Rattus norvegicus; experiment: The compound was tested for antihypertensive activity measured as maximal change in mean arterial blood pressure(MAP), after oral administration of 20 mg/kg of the compound.; outline: as §1
[3] = species: Rattus norvegicus; experiment: The compound was tested for 30% reduction in mean arterial blood pressure(MAP); outline: as §1
[4] = species: Oryctolagus cuniculus; experiment: The compound was tested for increase in [86Rb+] efflux in rabbit isolated mesenteric artery over basal rate at a concentration of 3 uM
Outline: (§2)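 Vessel rings from freshly killed rabbits, held on steel wires in physiological buffer at 37 °C gassed with 95% O2/5% CO2. Rings loaded with 86Rb (4-5 μCi/mL) for 3-4 h, then moved in pairs through 4 mL buffer tubes every 10 min. Basal efflux taken over 30-40 min, followed by test compound in about five vials, then compound-free washout for 10-20 min. Efflux aliquots and overnight-digested tissue counted by liquid scintillation.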

[5] = tested on: Rattus norvegicus; experiment: The compound was tested for antihypertensive activity measured as maximal change in mean arterial blood pressure(MAP), after oral administration of 1 mg/kg of the compound.; outline: as §1
[6] = species: Oryctolagus cuniculus; experiment: The compound was tested for increase in [86Rb+] efflux in rabbit isolated mesenteric artery over basal rate at a concentration of 1 uM.; outline: as §2
[7] = species: Oryctolagus cuniculus; experiment: The compound was tested for increase in [86Rb+] efflux in rabbit isolated mesenteric artery over basal rate at a concentration of 30 uM.; outline: as §2
[8] = species: Oryctolagus cuniculus; experiment: The compound was tested for increase in [86Rb+] efflux in rabbit isolated mesenteric artery over basal rate at a concentration of 10 uM.; outline: as §2
[9] = species: Oryctolagus cuniculus; experiment: The compound was tested for increase in [86Rb+] efflux in rabbit isolated mesenteric artery over basal rate at a concentration of 100 uM.; outline: as §2
[10] = species: Oryctolagus cuniculus; experiment: The compound was tested for increase in [86Rb+] efflux in rabbit isolated mesenteric artery over basal rate at a concentration of 100 uM; outline: as §2
[11] = species: Oryctolagus cuniculus; experiment: The compound was tested for increase in [86Rb+] efflux in rabbit isolated mesenteric artery over basal rate at a concentration of 30 uM; outline: as §2
[12] = species: Oryctolagus cuniculus; experiment: The compound was tested for increase in [86Rb+] efflux in rabbit isolated mesenteric artery over basal rate at a concentration of 10 uM; outline: as §2
[13] = species: Oryctolagus cuniculus; experiment: The compound was tested for increase in [86Rb+] efflux in rabbit isolated mesenteric artery over basal rate at a concentration of 3 uM.; outline: as §2
[14] = species: Oryctolagus cuniculus; experiment: The compound was tested for increase in [86Rb+] efflux in rabbit isolated mesenteric artery over basal rate at a concentration of 100 uM( Values in parentheses indicates 95%confidence limits); outline: as §2
[15] = Rattus norvegicus, Arterial blood, read-out: ED30

SMILES: CC1(C)C=C(n2ccccc2=O)c2sc([N+](=O)[O-])cc2O1
- Change [1]: -14%

SMILES: CC1(C)Oc2cc([N+](=O)[O-])sc2[C@@H](N2CCCNC2=O)[C@@H]1O
- Change [2]: -7%

SMILES: CC1(C)Oc2cc([N+](=O)[O-])sc2[C@@H](N2CCCCC2=O)[C@@H]1O (stereo in doubt; 41)
- ED30 [3]: 0.013 mg/kg
- Increase [4]: 66%
- Change ([5]; 1 mg/kg): -63%
- Increase [6]: 26%
- Increase [7]: 91%
- Increase [8]: 80%
- Increase [9]: 53%

SMILES: CC1(C)Oc2cc(C#N)sc2[C@@H](N2CCCC2=O)[C@@H]1O
- ED30 [3, 15]: 0.07 mg/kg
- Change [1]: -67%

SMILES: CC1(C)Oc2cc([N+](=O)[O-])sc2[C@@H](N2CCCC2=O)[C@@H]1O
- ED30 [3, 15]: 0.19 mg/kg
- Increase [6]: 48%
- Increase [7]: 110%
- Change [1]: -60%
- Increase [8]: 67%
- Increase [10]: 114%

SMILES: CC1(C)Oc2cc(C(=O)O)sc2[C@@H](N2CCCCC2=O)[C@@H]1O
- Change [2]: -9%

SMILES: CC1(C)Oc2cc([N+](=O)[O-])sc2[C@@H](n2ccccc2=O)[C@@H]1O
- Increase [11]: 0%
- Change [5]: -10%
- Change [2]: -57%

SMILES: CC1(C)Oc2ccsc2[C@@H](N2CCCC2)[C@@H]1O
- Change [1]: -14%
- Increase [10]: 0%

SMILES: CC(=O)c1cc2c(s1)[C@@H](N1CCCC1=O)[C@H](O)C(C)(C)O2
- ED30 [3, 15]: 0.2 mg/kg
- Increase [11]: 40%
- Increase [12]: 37%
- Change [1]: -62%
- Increase [10]: 57%

SMILES: CC1(C)Oc2cc(Br)sc2[C@@H](N2CCCC2=O)[C@@H]1O
- Increase [11]: 64%
- Increase [12]: 65%
- Change [5]: -3%
- Change [1]: -43%
- Increase [10]: 90%

SMILES: CC1(C)Oc2cc([N+](=O)[O-])sc2[C@@H](N2CC(=O)NCC2=O)[C@@H]1O
- Change [2]: -4%
- Increase [10]: 0%

SMILES: CC1(C)C=C(N2CCCCC2=O)c2sc([N+](=O)[O-])cc2O1
- Change [1]: -5%

SMILES: CC1(C)Oc2cc(C(N)=O)sc2[C@@H](N2CCCCC2=O)[C@@H]1O
- ED30 [3, 15]: 0.2 mg/kg
- Increase [12]: 73%
- Increase [7]: 75%
- Change [1]: -68%
- Increase [10]: 92%

SMILES: CC1(C)Oc2cc(C(=O)OCc3ccccc3)sc2[C@@H](N2CCCC2=O)[C@@H]1O
- Change [1]: -14%

SMILES: CC1(C)Oc2cc([N+](=O)[O-])sc2[C@@H](N2CCCCC2=O)[C@@H]1O (stereo in doubt; 32)
- ED30 [3]: 0.015 mg/kg
- Increase [11]: 60%
- Increase [12]: 56%
- Increase [13]: 41%
- Change [1]: -65%

SMILES: CC1(C)Oc2cc([N+](=O)[O-])sc2[C@@H](N2CCNC2=O)[C@@H]1O
- Change [2]: -3%

SMILES: CC1(C)Oc2ccsc2[C@@H](N2CCCCCC2=O)[C@@H]1O
- Change [2]: -12%
- Increase [10]: 0%

SMILES: CC1(C)Oc2ccsc2[C@@H](N2CCCCC2=O)[C@@H]1O
- Increase [12]: 7%
- Increase [7]: 26%
- Change [1]: -53%
- Increase [10]: 40%

SMILES: CC1(C)C=C(N2CCCCC2)c2sc([N+](=O)[O-])cc2O1
- Change [1]: -17%

SMILES: CC1(C)Oc2cc(C(=O)c3ccccc3)sc2[C@@H](N2CCCC2=O)[C@@H]1O
- Increase [12]: 0%
- Change [5]: -4%
- Increase [7]: 33%
- Change [1]: -50%
- Increase [10]: 58%

SMILES: CC1(C)Oc2cc([N+](=O)[O-])sc2[C@@H](N2CCCCC2=O)[C@@H]1O (relative stereo)
- Change [2]: -24%

SMILES: CC1(C)Oc2cc([N+](=O)[O-])sc2[C@@H](N2CCCCC2=O)[C@@H]1O (stereo in doubt; 40)
- ED30 [3]: 1.9 mg/kg
- Increase [12]: 19%
- Change ([5]; 1 mg/kg): -19%
- Increase [6]: 2%
- Increase [7]: 11%
- Increase [10]: 19%

SMILES: CC1(C)Oc2ccsc2[C@@H](N2CCCC2=O)[C@@H]1O
- ED30 [3, 15]: 5.03 mg/kg
- Increase [12]: 0%
- Increase [7]: 8%
- Change [1]: -55%
- Increase [10]: 25%

SMILES: COC(=O)c1cc2c(s1)[C@@H](N1CCCCC1=O)[C@H](O)C(C)(C)O2
- Increase [7]: 51%
- Change [1]: -37%
- Increase [10]: 63%

SMILES: CC1(C)Oc2ccc(C#N)cc2[C@@H](N2CCCC2=O)[C@@H]1O [LEVCROMAKALIM]
- ED30 [3, 15]: 0.19 mg/kg
- Increase [11]: 73%
- Increase [4]: 41%
- Increase [12]: 46%
- Increase [14]: 104%

SMILES: CC(=O)c1cc2c(s1)[C@@H](N1CCCCC1=O)[C@H](O)C(C)(C)O2
- ED30 [3, 15]: 0.09 mg/kg
- Increase [11]: 38%
- Increase [12]: 13%
- Change [1]: -67%
- Increase [10]: 26%

SMILES: CN(C)C(=O)c1cc2c(s1)[C@@H](N1CCCCC1=O)[C@H](O)C(C)(C)O2
- Change [5]: -7%
- Change [2]: -63%
- Increase [10]: 32%

SMILES: CC1(C)Oc2cc(C(=O)C(F)(F)F)sc2[C@@H](N2CCCC2=O)[C@@H]1O
- Change [5]: -55%
- Change [1]: -68%

SMILES: CC1(C)C=C(n2ccccc2=O)c2cc(C#N)ccc2O1 [BIMAKALIM]
- ED30 [3, 15]: 0.01 mg/kg

SMILES: CC1(C)Oc2ccsc2[C@@H](N2CCCCC2)[C@@H]1O
- Change [1]: -6%
- Increase [10]: 0%

SMILES: Cc1cc2c(s1)[C@@H](N1CCCC1=O)[C@H](O)C(C)(C)O2
- Change [1]: -28%

SMILES: CC1(C)Oc2cc(C#N)sc2[C@@H](N2CCCCC2=O)[C@@H]1O
- ED30 [3, 15]: 0.03 mg/kg
- Change [2]: -66%
- Increase [7]: 11%
- Increase [10]: 0%

SMILES: CC1(C)Oc2cc([N+](=O)[O-])sc2[C@@H](N2CCCCCC2=O)[C@@H]1O
- Increase [11]: 25%
- Change [2]: -34%

SMILES: COC(=O)c1cc2c(s1)[C@@H](N1CCCC1=O)[C@H](O)C(C)(C)O2
- Change [1]: -31%

SMILES: CNC(=O)c1cc2c(s1)[C@@H](N1CCCCC1=O)[C@H](O)C(C)(C)O2.O
- Change [2]: -29%
- Increase [9]: 25%

SMILES: CC1(C)Oc2cc([N+](=O)[O-])sc2[C@@H](N2Cc3ccccc3C2=O)[C@@H]1O
- ED30 [3, 15]: 0.22 mg/kg
- Change [5]: -58%
- Change [1]: -61%

SMILES: CC1(C)Oc2cc(Br)sc2[C@@H](N2CCCCC2=O)[C@@H]1O
- Increase [11]: 42%
- Change [1]: -64%
